Data on 15 compounds can be found in ChEMBL document CHEMBL2057132, “Structure-activity relationship of 2,2-dimethyl-2H-chromene based arylsulfonamide analogs of 3,4-dimethoxy-N-[(2,2-dimethyl-2H-chromen-6-yl)methyl]-N-phenylbenzenesulfonamide, a novel small molecule hypoxia inducible factor-1 (HIF-1) pathway inhibitor and anti-cancer agent” (Bioorg Med Chem, 2012).

Calls of active or inactive are those of the source. No cut-off for these calls is given here.

What is called IC50 is the concentration that gives 50% inhibition. In general, solubility refers to the concentration that dissolves in the medium under given conditions. Read a low solubility as little dissolved substance.

Data set [1] addresses T1, Hypoxia inducible factors; HIF-1-alpha, HIF-2-alpha (Homo sapiens, UniProt Q16665+Q99814). The data set can be described thus: Inhibition of HIF1 transcriptional activity in human LN229 cells expressing VEGF-HRE-V6R and coexpressing luciferase, lac Z gene incubated for 1 hr in normoxia condition followed by 24 hrs in hypoxia condition by reporter gene assay. The class given is cell-based. An outline of the steps: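 LN229 glioblastoma cells stably carrying a 6×VEGF-HRE bidirectional luciferase/lacZ reporter, 3 × 10^4 per well, grown 24 h normoxic in DMEM/10% FBS. Compound (serial dilutions in medium, 1% DMSO) added, 1 h normoxia, then 24 h at 1% O2, 37 °C. Lysate luciferase read by luminometer, as percent of untreated hypoxic cells. Triplicates, two independent experiments.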

Data set [2] addresses T1, Hypoxia inducible factors; HIF-1-alpha, HIF-2-alpha. The data set can be described thus: Inhibition of HIF1 transcriptional activity in human LN229 cells expressing VEGF-HRE-V6R and coexpressing lac Z gene at 10 uM incubated for 1 hr in normoxia condition followed by 24 hrs in hypoxia condition by luciferase reporter gene assay relative to control; values are per cent of control. A general note: In a reporter assay the amount or activity of a reporter protein is the signal.

A short description of data set [3]: Downregulation of HIF1alpha protein level in human LN229 cells expressing VEGF-HRE-V6R at 10 uM incubated for 1 hr in normoxia condition followed by 24 hrs in hypoxia condition by Western blot analysis relative to control. The class given is functional, cell-based. Particulars: LN-229. An outline of the steps: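 LN229-V6R cells (2 × 10^5 per 35 mm dish) grown 24 h under normoxia. Compounds given at 10 μM in medium with 1% DMSO, 1 h normoxia, then 24 h hypoxia (1% O2) at 37 °C. SDS lysis, 12.5% gel, nitrocellulose, anti-HIF-1α and β-actin blots, ECL. Densitometry as percent of untreated hypoxic control, normalized to β-actin.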
(In general: In western blotting, separated proteins are transferred to a membrane and probed.)

The nature of data set [4]: Aqueous solubility of the compound at pH 7.4. The class given is physicochemical.

On to `CC1(C)C=Cc2cc(CN(c3ccc(F)cc3)S(=O)(=O)c3ccc(F)cc3)ccc2O1`, for which, in data set [1], the IC50 amounted to 6.6 µM and the inhibition result was “Dose-dependent effect”.

For the compound `CC(C)N(Cc1ccc2c(c1)C=CC(C)(C)O2)S(=O)(=O)c1ccc([N+](=O)[O-])cc1`, in data set [1], the IC50 stood at 3 µM and the inhibition result is “Dose-dependent effect”.

In the case of `CC(C)N(Cc1ccc2c(c1)C=CC(C)(C)O2)S(=O)(=O)c1cc(Cl)ccc1Cl`, in data set [1], the IC50 amounted to 16.8 µM and the inhibition entry was “Dose-dependent effect”.

For `COc1ccc(S(=O)(=O)N(Cc2ccc3c(c2)C=CC(C)(C)O3)C(C)C)cc1OC`, in data set [1], the IC50 is 1.5 µM and the inhibition entry is “Dose-dependent effect”. The compound further had a residual activity in data set [2] below 5%. For the same compound, the Activity in data set [3] was 30%.

Turning to `COc1ccc(S(=O)(=O)N(Cc2ccc3c(c2)C=CC(C)(C)O3)c2ccccc2)cc1OC`, in data set [1], the IC50 was 1.6 µM and the inhibition entry is “Dose-dependent effect”. This compound gave a residual activity in data set [2] below 5%. For the same compound, the solubility in data set [4] was below 15 µg/mL. Also, the result in data set [3] was inactive.

For the compound `CC1(C)C=Cc2cc(CN(c3ccc(F)cc3)S(=O)(=O)c3ccccc3)ccc2O1`, in data set [1], the IC50 worked out at 7.2 µM and the inhibition result was “Dose-dependent effect”.

With `CC1(C)C=Cc2cc(CN(c3ccccc3)S(=O)(=O)c3ccc([N+](=O)[O-])cc3)ccc2O1`, in data set [1], the half-maximal inhibitory concentration (IC50) was determined as 4.2 µM and the inhibition entry is “Dose-dependent effect”.

Consider `CC(C)N(Cc1ccc2c(c1)C=CC(C)(C)O2)S(=O)(=O)c1ccccc1`, for which, in data set [1], the IC50 is 2.2 µM and the inhibition entry is “Dose-dependent effect”.

Take `CC1(C)C=Cc2cc(CN(c3ccccc3)S(=O)(=O)c3ccccc3)ccc2O1`: in data set [1], the IC50 turned out to be 2.7 µM and the inhibition entry was “Dose-dependent effect”.

As to `COc1ccc(S(=O)(=O)N(Cc2ccc3c(c2)C=CC(C)(C)O3)c2ccc(F)cc2)cc1OC`, in data set [1], the half-maximal inhibitory concentration (IC50) amounted to 3.2 µM and the inhibition entry was “Dose-dependent effect”. Also, in data set [2], the residual activity was below 5%. In data set [3], the result was inactive.

For the compound `CC1(C)C=Cc2cc(CN(c3ccccc3)S(=O)(=O)c3ccc(F)cc3)ccc2O1`, in data set [1], the IC50 came out at 4.8 µM and the inhibition entry was “Dose-dependent effect”.

`CC1(C)C=Cc2cc(CN(c3ccc(F)cc3)S(=O)(=O)c3cc(Cl)ccc3Cl)ccc2O1`: in data set [1], the half-maximal inhibitory concentration (IC50) turned out to be 8 µM and the inhibition result is “Dose-dependent effect”.

As for `CC1(C)C=Cc2cc(CN(c3ccccc3)S(=O)(=O)c3cc(Cl)ccc3Cl)ccc2O1`, in data set [1], the half-inhibitory concentration (IC50) was 3.3 µM and the inhibition entry was “Dose-dependent effect”.

Consider `CC1(C)C=Cc2cc(CN(c3ccc(F)cc3)S(=O)(=O)c3ccc([N+](=O)[O-])cc3)ccc2O1`, for which, in data set [1], the IC50 is 4.8 µM and the inhibition entry was “Dose-dependent effect”.

Take `CC(C)N(Cc1ccc2c(c1)C=CC(C)(C)O2)S(=O)(=O)c1ccc(F)cc1`: in data set [1], the half-maximal inhibitory concentration (IC50) came to 3.8 µM and the inhibition result was “Dose-dependent effect”. Also, the outcome in data set [3] was inactive.
